pIC50: −log10 of the molar value. Values belong to the compound of their own block, whether it stands above or below them. Calls of active or inactive are those of the source. The rule behind the calls is not given here. Where a SMILES comes first, the peptide text is derived from it. The star is where a group is joined. Isobutyryl = CC(C)C(=O)*; Piperidide = C1CCN(*)CC1; Cbz = O=C(OCc1ccccc1)*; PhAc = O=C(Cc1ccccc1)*; Boc = CC(C)(C)OC(=O)*; NHBn = c1ccc(CN*)cc1; Piv = CC(C)(C)C(=O)*; NHtBu = CC(C)(C)N*
Legend:
[1] = Solubility of the compound; type: physicochemical
[2] = target: T1, Protein Mdm4 (Homo sapiens) (UniProt O15151); test: Inhibition of GST-tagged MDMX expressed in Escherichia coli harboring integrated p53-Hmd2 protein assessed as blockade of enzyme-p53 interaction by beta-galactosidase assay; conditions: concentration not given here
T1 sequence (whole entry): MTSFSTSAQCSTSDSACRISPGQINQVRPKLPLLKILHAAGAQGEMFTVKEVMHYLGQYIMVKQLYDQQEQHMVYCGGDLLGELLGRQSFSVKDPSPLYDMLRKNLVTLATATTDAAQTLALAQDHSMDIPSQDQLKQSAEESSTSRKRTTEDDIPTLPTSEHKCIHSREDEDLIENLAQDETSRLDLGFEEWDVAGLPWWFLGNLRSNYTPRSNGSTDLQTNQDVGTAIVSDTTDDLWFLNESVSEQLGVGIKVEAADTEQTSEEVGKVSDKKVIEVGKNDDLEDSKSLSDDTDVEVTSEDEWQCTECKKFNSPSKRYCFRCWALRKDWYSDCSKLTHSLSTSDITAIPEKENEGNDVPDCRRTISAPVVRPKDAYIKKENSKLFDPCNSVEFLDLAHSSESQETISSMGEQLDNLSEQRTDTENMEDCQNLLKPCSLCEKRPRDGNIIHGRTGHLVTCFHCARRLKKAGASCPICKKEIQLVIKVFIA
Summary of the method: (§1)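 E. coli reporter strain SNS126 (HIS3-KanR-lacZ) carrying chromosomally integrated DBD-fusion repressor halves (Hdm2–p53 or Hdmx–p53), transformed with SICLOPPS cyclic-peptide constructs and tested in both native and opposite strains. Cells grown on solid LB with 32 µM IPTG plus 9.7 µM L-arabinose; β-galactosidase measured by ONPG hydrolysis. % derepression = percent β-galactosidase enhancement relative to unrepressed (DBD-only) control.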

[3] = target: T1, Protein Mdm4 (Homo sapiens); test: Inhibition of GST-tagged MDMX expressed in Escherichia coli harboring integrated p53-MDMX protein assessed as enzyme-p53 interaction by beta-galactosidase assay; set-up: concentration or dose not given beside the values; conditions: concentration not given here; summary of the method: as §1
[4] = target: T1, Protein Mdm4 (Homo sapiens); test: Inhibition of GST-tagged MDMX expressed in Escherichia coli harboring integrated p53-MDMX protein assessed as enhancement of enzyme-p53 interaction by beta-galactosidase assay; set-up: concentration or dose not given beside the values; conditions: concentration not given here; summary of the method: as §1
[5] = target: T1, Protein Mdm4 (Homo sapiens); test: Inhibition of GST-tagged MDMX expressed in Escherichia coli harboring integrated p53-Hmd2 protein assessed as enhancement of enzyme-p53 interaction by beta-galactosidase assay; set-up: concentration or dose not given beside the values; conditions: concentration not given here; summary of the method: as §1
[6] = target: T1, Protein Mdm4 (Homo sapiens); test: Inhibition of GST-tagged MDMX expressed in Escherichia coli harboring integrated p53-Hmd2 protein assessed as enzyme-p53 interaction by beta-galactosidase assay; set-up: concentration or dose not given beside the values; conditions: concentration not given here; summary of the method: as §1
[7] = target: T1, Protein Mdm4 (Homo sapiens); test: Inhibition of GST-tagged MDMX expressed in Escherichia coli harboring integrated p53-MDMX protein assessed as blockade of enzyme-p53 interaction by beta-galactosidase assay; set-up: concentration or dose not given beside the values; conditions: concentration not given here; summary of the method: as §1
[8] = target: T2, E3 ubiquitin-protein ligase Mdm2 (Homo sapiens, UniProt Q00987); test: Inhibition of GST-tagged p53 binding to Hdm2 by ELISA
[9] = target: T2, E3 ubiquitin-protein ligase Mdm2; test: Inhibition of GST-tagged Hdm2 expressed in Escherichia coli harboring integrated p53-Hmd2 protein assessed as blockade of enzyme-p53 interaction by beta-galactosidase assay; conditions: concentration not given here; summary of the method: as §1
Target sequence in this assay (Q00987 whole entry, looked up): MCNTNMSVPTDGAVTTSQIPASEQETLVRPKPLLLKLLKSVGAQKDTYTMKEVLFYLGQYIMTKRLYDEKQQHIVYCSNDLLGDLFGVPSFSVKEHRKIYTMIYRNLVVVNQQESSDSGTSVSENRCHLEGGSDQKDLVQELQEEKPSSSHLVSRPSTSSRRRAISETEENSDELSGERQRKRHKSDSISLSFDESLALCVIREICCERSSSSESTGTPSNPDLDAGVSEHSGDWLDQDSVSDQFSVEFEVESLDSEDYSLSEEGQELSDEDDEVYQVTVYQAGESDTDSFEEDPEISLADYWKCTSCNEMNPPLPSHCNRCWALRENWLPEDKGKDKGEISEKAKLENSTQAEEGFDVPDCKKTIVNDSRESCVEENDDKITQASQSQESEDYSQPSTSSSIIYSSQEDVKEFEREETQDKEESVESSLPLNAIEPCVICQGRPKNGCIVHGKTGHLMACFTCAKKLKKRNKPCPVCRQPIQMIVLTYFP

[10] = target: T2, E3 ubiquitin-protein ligase Mdm2; test: Inhibition of GST-tagged Hdm2 expressed in Escherichia coli harboring integrated p53-MDMX protein assessed as blockade of enzyme-p53 interaction by beta-galactosidase assay; conditions: concentration not given here; summary of the method: as §1
Target sequence in this assay (Q00987 whole entry, looked up): as above

[11] = target: T2, E3 ubiquitin-protein ligase Mdm2; test: Inhibition of GST-tagged Hdm2 expressed in Escherichia coli harboring integrated p53-MDMX protein assessed as enzyme-p53 interaction by beta-galactosidase assay; conditions: concentration not given here; summary of the method: as §1
Target sequence in this assay (Q00987 whole entry, looked up): as above

[12] = target: T2, E3 ubiquitin-protein ligase Mdm2; test: Inhibition of GST-tagged Hdm2 expressed in Escherichia coli harboring integrated p53-Hmd2 protein assessed as enhancement of enzyme-p53 interaction by beta-galactosidase assay; conditions: concentration not given here; summary of the method: as §1
Target sequence in this assay (Q00987 whole entry, looked up): as above

[13] = target: T2, E3 ubiquitin-protein ligase Mdm2; test: Inhibition of GST-tagged Hdm2 expressed in Escherichia coli harboring integrated p53-Hmd2 protein assessed as enzyme-p53 interaction by beta-galactosidase assay; conditions: concentration not given here; summary of the method: as §1
Target sequence in this assay (Q00987 whole entry, looked up): as above

[14] = target: T2, E3 ubiquitin-protein ligase Mdm2; test: Inhibition of GST-tagged Hdm2 expressed in Escherichia coli harboring integrated p53-MDMX protein assessed as enhancement of enzyme-p53 interaction by beta-galactosidase assay; conditions: concentration not given here; summary of the method: as §1
Target sequence in this assay (Q00987 whole entry, looked up): as above

Compound: CC(C)[C@H](NC(=O)[C@H](Cc1ccc(O)cc1)NC(=O)[C@H](Cc1ccc(O)cc1)NC(=O)[C@H](Cc1ccccc1)NC(=O)OC(C)(C)C)C(=O)N1CCCCC1 (Boc-FYYV-Piperidide)
solubility [1]: Insoluble

Compound: H-CHLRWL-OH
inhibition [2]: 10%
inhibition [3]: 75%
inhibition [4]: 34%
inhibition [5]: 7%
inhibition [6]: 41%
inhibition [7]: 58%

Compound: CC(C)(C)NC(=O)[C@H](Cc1ccccc1)NC(=O)[C@H](Cc1c[nH]c2ccccc12)NC(=O)[C@H](CCCNC(=N)N)NC(=O)Cc1ccccc1 (PhAc-Arg-Trp-Phe-NHtBu)
inhibition [8]: inactive

Compound: H-CIWWYM-OH
inhibition [9]: 12%
inhibition [10]: 49%
inhibition [11]: 70%
inhibition [12]: 8%
inhibition [13]: 41%
inhibition [14]: 29%

Compound: CC(C)C(=O)N[C@@H](CCCNC(=N)N)C(=O)N[C@@H](Cc1c[nH]c2ccccc12)C(=O)N[C@@H](Cc1ccccc1)C(=O)NCc1ccccc1 (Isobutyryl-Arg-Trp-Phe-NHBn)
inhibition [8]: inactive

Compound: CC(C)(C)NC(=O)[C@H](Cc1ccccc1)NC(=O)[C@H](Cc1c[nH]c2ccccc12)NC(=O)[C@H](CCCNC(=N)N)NC(=O)C(C)(C)C (Piv-Arg-Trp-Phe-NHtBu)
inhibition [8]: inactive

Compound: CC(C)C(=O)N[C@@H](CCCNC(=N)N)C(=O)N[C@@H](Cc1c[nH]c2ccccc12)C(=O)N[C@@H](Cc1ccccc1)C(=O)NC(C)(C)C (Isobutyryl-Arg-Trp-Phe-NHtBu)
inhibition [8]: inactive

Compound: CC(C)(C)OC(=O)N[C@@H](CCCNC(=N)N)C(=O)N[C@@H](Cc1c[nH]c2ccccc12)C(=O)N[C@@H](Cc1ccccc1)C(=O)NCc1ccccc1 (Boc-Arg-Trp-Phe-NHBn)
inhibition [8]: inactive

Compound: H-CIFYYV-OH
inhibition [9]: 51%
inhibition [10]: 42%
inhibition [11]: 66%
inhibition [12]: 34%
inhibition [13]: 67%
inhibition [14]: 24%

Compound: CC[C@H](C)[C@@H]1NC(=O)[C@H](C)NC(=O)[C@H](C(C)C)NC(=O)[C@H](Cc2ccc(O)cc2)NC(=O)[C@H](Cc2ccc(O)cc2)NC(=O)[C@H](Cc2ccccc2)NC1=O (cyclo(AIFYYV))
Activity [8]: Dose-dependent effect
pIC50 [8]: 3.68

Compound: N=C(N)NCCC[C@H](NC(=O)OCc1ccccc1)C(=O)N[C@@H](Cc1c[nH]c2ccccc12)C(=O)N[C@@H](Cc1ccccc1)C(=O)NCc1ccccc1 (Cbz-Arg-Trp-Phe-NHBn)
inhibition [8]: inactive

Compound: CC[C@H](C)[C@H](NC(=O)OC(C)(C)C)C(=O)N[C@@H](Cc1ccccc1)C(=O)N[C@@H](Cc1ccc(O)cc1)C(=O)N[C@@H](Cc1ccc(O)cc1)C(=O)N[C@H](C(=O)N1CCCCC1)C(C)C (Boc-IFYYV-Piperidide)
solubility [1]: Insoluble

Compound: CC(C)(C)NC(=O)[C@H](Cc1ccccc1)NC(=O)[C@H](Cc1c[nH]c2ccccc12)NC(=O)[C@H](CCCNC(=N)N)NC(=O)OC(C)(C)C (Boc-Arg-Trp-Phe-NHtBu)
inhibition [8]: inactive

Compound: CC(C)(C)C(=O)N[C@@H](CCCNC(=N)N)C(=O)N[C@@H](Cc1c[nH]c2ccccc12)C(=O)N[C@@H](Cc1ccccc1)C(=O)NCc1ccccc1 (Piv-Arg-Trp-Phe-NHBn)
inhibition [8]: inactive

Compound: H-CDLRWF-OH
inhibition [2]: 6%
inhibition [3]: 86%
inhibition [4]: 45%
inhibition [5]: 4%
inhibition [6]: 37%
inhibition [7]: 76%

Compound: CC(C)(C)OC(=O)N[C@@H](CCCNC(=N)N)C(=O)N[C@@H](Cc1c[nH]c2ccccc12)C(=O)N[C@@H](Cc1ccccc1)C(=O)N1CCCCC1
inhibition [8]: inactive

Compound: N=C(N)NCCC[C@H](NC(=O)OCc1ccccc1)C(=O)N[C@@H](Cc1c[nH]c2ccccc12)C(=O)N[C@@H](Cc1ccccc1)C(=O)N1CCCCC1 (Cbz-Arg-Trp-Phe-Piperidide)
inhibition [8]: inactive

Continued, values first:

inhibition [2]: 18%
inhibition [3]: 69%
inhibition [4]: 28%
inhibition [5]: 12%
inhibition [6]: 45%
inhibition [7]: 47%
Compound: H-CLFFNY-OH

inhibition [2]: 7%
inhibition [3]: 70%
inhibition [4]: 29%
inhibition [5]: 5%
inhibition [6]: 38%
inhibition [7]: 49%
Compound: H-CRLLDF-OH

inhibition [8]: inactive
Compound: CC(C)COC(=O)N[C@@H](CCCNC(=N)N)C(=O)N[C@@H](Cc1c[nH]c2ccccc12)C(=O)N[C@@H](Cc1ccccc1)C(=O)NC(C)(C)C

inhibition [8]: inactive
Compound: CC(C)COC(=O)N[C@@H](CCCNC(=N)N)C(=O)N[C@@H](Cc1c[nH]c2ccccc12)C(=O)N[C@@H](Cc1ccccc1)C(=O)NCc1ccccc1

inhibition [9]: 18%
inhibition [10]: 41%
inhibition [11]: 65%
inhibition [12]: 12%
inhibition [13]: 45%
inhibition [14]: 24%
Compound: H-CLWWYM-OH

inhibition [9]: 18%
inhibition [10]: 37%
inhibition [11]: 63%
inhibition [12]: 12%
inhibition [13]: 45%
inhibition [14]: 22%
Compound: H-CMFYYI-OH

inhibition [2]: 7%
inhibition [3]: 71%
inhibition [4]: 30%
inhibition [5]: 5%
inhibition [6]: 38%
inhibition [7]: 51%
Compound: H-CKAVLF-OH

inhibition [8]: inactive
Compound: N=C(N)NCCC[C@H](NC(=O)Cc1ccccc1)C(=O)N[C@@H](Cc1c[nH]c2ccccc12)C(=O)N[C@@H](Cc1ccccc1)C(=O)NCc1ccccc1 (PhAc-Arg-Trp-Phe-NHBn)

From ChEMBL document CHEMBL1255504, “Functional profiling of p53-binding sites in Hdm2 and Hdmx using a genetic selection system” (Bioorg Med Chem, 2010)
